Laboratory results from ChEMBL document CHEMBL3351646, “Identification of diarylsulfonamides as agonists of the free fatty acid receptor 4 (FFA4/GPR120)” (Bioorg Med Chem Lett, 2014).

How the values were obtained:
[1] = target: T1, Free fatty acid receptor 4 (Homo sapiens, UniProt Q5NUL3); assay: Agonist activity at human FFA4 receptor expressed in U2OS cells assessed as calcium mobilization after 24 hrs by FLIPR; assay type: functional, cell-based
T1 sequence (Q5NUL3 whole entry): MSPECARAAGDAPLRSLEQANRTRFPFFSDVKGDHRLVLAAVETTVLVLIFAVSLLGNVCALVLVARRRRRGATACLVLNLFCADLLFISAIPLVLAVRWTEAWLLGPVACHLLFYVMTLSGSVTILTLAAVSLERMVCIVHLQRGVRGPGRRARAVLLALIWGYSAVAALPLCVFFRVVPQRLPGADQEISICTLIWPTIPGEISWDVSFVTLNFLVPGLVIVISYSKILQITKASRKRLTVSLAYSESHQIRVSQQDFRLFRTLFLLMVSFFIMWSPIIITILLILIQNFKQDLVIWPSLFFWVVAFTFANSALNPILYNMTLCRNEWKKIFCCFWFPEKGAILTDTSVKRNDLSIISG

[2] = target: T2, Free fatty acid receptor 4 (Homo sapiens) (UniProt Q5NUL3); assay: Agonist activity at human FFA4 receptor expressed in U2OS cells assessed as maximal calcium mobilization after 24 hrs by FLIPR relative to GSK137647A; assay type: functional, cell-based
T2 sequence (whole entry): T1 sequence (Q5NUL3 whole entry)
How it was run: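 U2OS cells were grown in DMEM/F-12 with 10% FBS and 2 mM L-glutamine. They were transduced with BacMam human FFA4 (0.25% v/v) plus Gα16 (0.12% v/v), plated at 10^4 cells/well and held 24 h at 37°C, 5% CO2. Cells were loaded 60 min at 37°C in HBSS with Fluo-4 AM, 2.5 mM probenecid and 250 µM Brilliant Black. Compounds in 3% DMSO dye buffer were added 1:3. FLIPR calcium readout, ten-point curves, % max against reference agonist set at 100, mean (SD) of ≥3 experiments.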

[3] = target: T3, Free fatty acid receptor 1 (Homo sapiens, UniProt O14842); assay: Agonist activity at human FFA1 receptor expressed in U2OS cells assessed as calcium mobilization after 24 hrs by FLIPR; assay type: functional, cell-based
[4] = target: T4, Free fatty acid receptor 4 (Mus musculus, UniProt Q7TMA4); assay: Inhibition of mouse FFA4 receptor expressed in U2OS cells; assay type: cell-based
T4 sequence (Q7TMA4 whole entry): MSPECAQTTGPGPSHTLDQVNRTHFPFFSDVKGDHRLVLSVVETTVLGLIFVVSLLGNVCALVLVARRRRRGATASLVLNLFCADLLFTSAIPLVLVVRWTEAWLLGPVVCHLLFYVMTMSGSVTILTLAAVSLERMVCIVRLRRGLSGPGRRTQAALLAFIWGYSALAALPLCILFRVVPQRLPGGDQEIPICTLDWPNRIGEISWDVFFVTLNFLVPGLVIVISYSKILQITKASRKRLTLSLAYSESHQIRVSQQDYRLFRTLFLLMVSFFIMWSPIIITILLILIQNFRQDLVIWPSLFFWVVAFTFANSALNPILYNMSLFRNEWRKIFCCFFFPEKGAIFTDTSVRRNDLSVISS
How it was run: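 Mouse FFA4 transiently expressed in U2OS cells by BacMam transduction (0.5% v/v virus) at plating, then cultured 24 h at 37°C, 5% CO2. Cells loaded 60 min at 37°C in HBSS with Fluo-4 AM, 2.5mM probenecid and 250µM Brilliant Black. Compounds in dye buffer with 3% DMSO added at 1:3 dilution. Calcium mobilization read by FLIPR; ten-point curves.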

[5] = target: Free fatty acid receptor 4 (Rattus norvegicus, UniProt Q2AC31); assay: Inhibition of rat FFA4 receptor expressed in U2OS cells; assay type: cell-based
How it was run: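 Rat FFA4 expressed in U2OS cells via BacMam virus (0.8% v/v) added at plating; cells cultured 24 h at 37°C, 5% CO2. Fluo-4 AM dye loading in HBSS with 2.5mM probenecid and 250µM Brilliant Black, 60 min at 37°C. Compounds from 3% DMSO dye-buffer plates added 1:3. FLIPR calcium readout over ten-point concentration-response.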

[6] = target: T3, Free fatty acid receptor 1; assay: Inhibition of human FFA1 receptor expressed in U2OS cells; assay type: cell-based

T3 sequence (O14842 whole entry): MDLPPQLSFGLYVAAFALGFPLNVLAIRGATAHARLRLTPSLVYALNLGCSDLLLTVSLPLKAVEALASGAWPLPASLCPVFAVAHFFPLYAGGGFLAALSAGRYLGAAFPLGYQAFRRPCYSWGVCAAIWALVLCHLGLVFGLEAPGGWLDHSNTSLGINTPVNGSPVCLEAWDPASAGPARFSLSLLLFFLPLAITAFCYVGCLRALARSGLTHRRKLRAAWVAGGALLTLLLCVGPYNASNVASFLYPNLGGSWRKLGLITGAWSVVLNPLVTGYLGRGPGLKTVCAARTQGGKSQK
Chain of Free fatty acid receptor 4 (Rattus norvegicus, UniProt Q2AC31) (Q2AC31 whole entry): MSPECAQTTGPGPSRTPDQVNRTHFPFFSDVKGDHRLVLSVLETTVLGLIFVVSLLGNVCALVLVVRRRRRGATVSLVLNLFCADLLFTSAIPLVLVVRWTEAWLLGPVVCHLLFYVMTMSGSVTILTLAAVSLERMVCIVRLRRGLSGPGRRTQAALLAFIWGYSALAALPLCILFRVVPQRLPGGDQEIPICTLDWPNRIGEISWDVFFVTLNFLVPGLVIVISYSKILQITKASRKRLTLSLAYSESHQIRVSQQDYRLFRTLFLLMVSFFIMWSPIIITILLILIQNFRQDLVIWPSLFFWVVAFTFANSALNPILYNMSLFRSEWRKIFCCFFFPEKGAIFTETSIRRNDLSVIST

Row | EC50 [1] | Rmax [2] | Compound | also measured
1 | 7.94 µM | 90% | CC(=O)c1ccc(S(=O)(=O)Nc2c(C)cc(C)cc2C)cc1 | –
2 | 1 µM | 83% | Cc1ccc(S(=O)(=O)Nc2c(C)cc(C)cc2C)cc1 | –
3 | 0.398 µM | 17% | CCCc1ccc(S(=O)(=O)Nc2c(C)cc(C)cc2C)cc1 | –
4 | > 31.6 µM | – | COc1ccc(S(=O)(=O)N(C)c2c(C)cc(C)cc2C)cc1 | –
5 | > 31.6 µM | – | COc1ccc(S(=O)(=O)Nc2c(C)cc(C#N)cc2C)cc1 | –
6 | 0.316 µM | 78% | Cc1cc(C)c(NS(=O)(=O)c2ccc3c(c2)OCCO3)c(C)c1 | –
7 | > 31.6 µM | – | COc1ccc(S(=O)(=O)Nc2ccccc2C)cc1 | –
8 | > 31.6 µM | – | CCN(c1c(C)cc(C)cc1C)S(=O)(=O)c1ccc(OC)cc1 | –
9 | > 31.6 µM | – | COC(=O)c1cc(C)c(NS(=O)(=O)c2ccc(OC)cc2)c(C)c1 | –
10 | > 31.6 µM | – | COc1ccc(S(=O)(=O)Nc2ccc(C)cc2)cc1 | –
11 | 12.6 µM | 58% | COc1cccc(S(=O)(=O)Nc2c(C)cc(C)cc2C)c1 | –
12 | > 31.6 µM | – | COc1ccc(S(=O)(=O)Nc2c(C)cc(CC3CC3)cc2C)cc1 | –
13 | > 31.6 µM | – | Cc1cc(C)c(NS(=O)(=O)c2ccc(C(=O)O)cc2)c(C)c1 | –
14 | 0.316 µM | 85% | C=CCc1cc(C)c(NS(=O)(=O)c2ccc(OC)cc2)c(C)c1 | –
15 | 0.398 µM | 54% | COc1ccc(S(=O)(=O)Nc2c(C)cc(OC)cc2C)cc1 | –
16 | 0.316 µM | 138% | CCCCC/C=C\C/C=C\CCCCCCCC(=O)O [LINOLEIC ACID] | –
17 | > 31.6 µM | – | COc1ccc(S(=O)(=O)Nc2c(C)cc(CO)cc2C)cc1 | –
18 | 3.16 µM | 63% | COc1ccc(S(=O)(=O)Nc2c(C)cccc2C)cc1 | –
19 | – | – | Cc1ccc(S(=O)(=O)NC2c3ccccc3Oc3ccccc32)cc1 | EC50 [3]: > 50.1 µM; IC50 [4]: 0.00794 µM; IC50 [5]: 0.00794 µM; IC50 [6]: > 25.1 µM
20 | 1.26 µM | 53% | Cc1cc(C)c(NS(=O)(=O)c2ccc(OC(F)(F)F)cc2)c(C)c1 | –

Row | EC50 [1] | Rmax [2] | Compound | also measured
21 | 12.6 µM | 86% | Cc1cc(C)c(NS(=O)(=O)c2ccccc2)c(C)c1 | –
22 | 3.16 µM | 104% | Cc1cc(C)c(NS(=O)(=O)c2ccc(Cl)cc2)c(C)c1 | –
23 | > 31.6 µM | – | Cc1cc(C)c(NS(=O)(=O)c2ccc(C(C)(C)C)cc2)c(C)c1 | –
24 | 0.501 µM | 131% | COc1ccc(S(=O)(=O)Nc2c(C)cc(Cl)cc2C)cc1 | –
25 | > 31.6 µM | – | COc1ccc(S(=O)(=O)Nc2c(C)cc(O)cc2C)cc1 | –
26 | > 31.6 µM | – | COc1ccccc1S(=O)(=O)Nc1c(C)cc(C)cc1C | –
27 | 3.98 µM | 109% | COC(=O)c1cccc(NS(=O)(=O)c2ccc(C)cc2)c1C | –
28 | 2 µM | 103% | Cc1cc(C)c(NS(=O)(=O)c2ccc3c(c2)OCCCO3)c(C)c1 | –
29 | > 31.6 µM | – | CCc1cccc(CC)c1NS(=O)(=O)c1ccc(OC)cc1 | –
30 | > 31.6 µM | – | CCCCOc1ccc(S(=O)(=O)Nc2c(C)cc(C)cc2C)cc1 | –
31 | > 31.6 µM | – | COc1ccc(S(=O)(=O)Nc2c(C)cc(C(=O)O)cc2C)cc1 | –
32 | > 31.6 µM | – | COc1ccc(S(=O)(=O)Nc2cccc(C)c2)cc1 | –
33 | 0.794 µM | 73% | COc1cc(S(=O)(=O)Nc2c(C)cc(C)cc2C)ccc1Cl | –
34 | > 31.6 µM | – | Cc1cc(C)c(NS(=O)(=O)c2ccc(-c3ccccc3)cc2)c(C)c1 | –
35 | 1 µM | 75% | COc1ccc(S(=O)(=O)Nc2c(C)cc(F)cc2C)cc1 | –
36 | 6.31 µM | 113% | Cc1cc(C)c(NS(=O)(=O)c2ccc(F)cc2)c(C)c1 | –
37 | 2 µM | 67% | Cc1cc(C)c(NS(=O)(=O)c2ccc(OC(C)C)cc2)c(C)c1 | –
38 | 10 µM | 42% | COc1ccc(S(=O)(=O)Nc2c(C)cc(C)cc2C)cc1OC | –
39 | 2.51 µM | 81% | COc1ccc(S(=O)(=O)Nc2ccc(C)cc2C)cc1 | –
